≈ marks a conversion by molar mass, not a printed value.
Legend:
[1] = biological target: Receptor tyrosine-protein kinase erbB-2 (Homo sapiens, UniProt P04626); experiment: Inhibition of recombinant ERBB2
Outline: (§1)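 Purified recombinant kinase, 50 µL reaction. 1 µM [γ-33P]-ATP with substrate; compound added in 10% DMSO. Tested over several concentrations; IC50 in g/mL.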

[2] = biological target: Insulin-like growth factor 1 receptor (Homo sapiens, UniProt P08069); experiment: Inhibition of recombinant IGF1R; outline: as §1
[3] = biological target: Proto-oncogene tyrosine-protein kinase Src (Homo sapiens, UniProt P12931); experiment: Inhibition of recombinant SRC; outline: as §1
[4] = biological target: Vascular endothelial growth factor receptor 3 (Homo sapiens, UniProt P35916); experiment: Inhibition of recombinant VEGFR3; outline: as §1
[5] = biological target: Platelet-derived growth factor receptor beta (Homo sapiens, UniProt P09619); experiment: Inhibition of recombinant PDGFRbeta
[6] = biological target: Serine/threonine-protein kinase PLK1 (Homo sapiens, UniProt P53350); experiment: Inhibition of recombinant PLK1; outline: as §1
[7] = biological target: Casein kinase II subunit alpha (Homo sapiens, UniProt P68400); experiment: Inhibition of recombinant CK2alpha1; outline: as §1
Angiopoietin-1 receptor = Angiopoietin-1 receptor (Homo sapiens, UniProt Q02763); experiment: Inhibition of recombinant TIE2; outline: as §1
L5178Y [8] = experiment: Cytotoxicity against mouse L5178Y cells at 10 ug/ml by MTT assay; format: functional
[9] = biological target: RAC-alpha serine/threonine-protein kinase (Homo sapiens, UniProt P31749); experiment: Inhibition of recombinant AKT1; outline: as §1
Aurora kinase A = biological target: T1, Aurora kinase A (Homo sapiens, UniProt O14965); experiment: Inhibition of recombinant Aurora A; outline: as §1
T1 sequence (O14965 whole entry): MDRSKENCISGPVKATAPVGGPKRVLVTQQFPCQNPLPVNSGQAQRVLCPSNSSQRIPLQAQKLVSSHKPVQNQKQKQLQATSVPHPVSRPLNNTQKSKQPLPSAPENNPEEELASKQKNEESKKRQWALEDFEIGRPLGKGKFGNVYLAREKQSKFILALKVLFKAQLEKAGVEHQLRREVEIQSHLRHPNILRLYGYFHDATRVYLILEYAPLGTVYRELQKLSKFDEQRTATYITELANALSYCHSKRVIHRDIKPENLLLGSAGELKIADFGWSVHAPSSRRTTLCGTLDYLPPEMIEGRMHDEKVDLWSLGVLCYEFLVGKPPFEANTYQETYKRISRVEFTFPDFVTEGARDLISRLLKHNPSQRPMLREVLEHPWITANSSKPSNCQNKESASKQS

Aurora kinase B = Aurora kinase B (Homo sapiens, UniProt Q96GD4); experiment: Inhibition of recombinant Aurora B; outline: as §1
[10] = biological target: Serine/threonine-protein kinase B-raf (Homo sapiens, UniProt P15056, V600E); experiment: Inhibition of recombinant B-RAF-V600E mutant; outline: as §1
[11] = biological target: T2, Serine/threonine-protein kinase PLK4 (Homo sapiens, UniProt O00444); experiment: Inhibition of recombinant SAK
T2 sequence (O00444 whole entry): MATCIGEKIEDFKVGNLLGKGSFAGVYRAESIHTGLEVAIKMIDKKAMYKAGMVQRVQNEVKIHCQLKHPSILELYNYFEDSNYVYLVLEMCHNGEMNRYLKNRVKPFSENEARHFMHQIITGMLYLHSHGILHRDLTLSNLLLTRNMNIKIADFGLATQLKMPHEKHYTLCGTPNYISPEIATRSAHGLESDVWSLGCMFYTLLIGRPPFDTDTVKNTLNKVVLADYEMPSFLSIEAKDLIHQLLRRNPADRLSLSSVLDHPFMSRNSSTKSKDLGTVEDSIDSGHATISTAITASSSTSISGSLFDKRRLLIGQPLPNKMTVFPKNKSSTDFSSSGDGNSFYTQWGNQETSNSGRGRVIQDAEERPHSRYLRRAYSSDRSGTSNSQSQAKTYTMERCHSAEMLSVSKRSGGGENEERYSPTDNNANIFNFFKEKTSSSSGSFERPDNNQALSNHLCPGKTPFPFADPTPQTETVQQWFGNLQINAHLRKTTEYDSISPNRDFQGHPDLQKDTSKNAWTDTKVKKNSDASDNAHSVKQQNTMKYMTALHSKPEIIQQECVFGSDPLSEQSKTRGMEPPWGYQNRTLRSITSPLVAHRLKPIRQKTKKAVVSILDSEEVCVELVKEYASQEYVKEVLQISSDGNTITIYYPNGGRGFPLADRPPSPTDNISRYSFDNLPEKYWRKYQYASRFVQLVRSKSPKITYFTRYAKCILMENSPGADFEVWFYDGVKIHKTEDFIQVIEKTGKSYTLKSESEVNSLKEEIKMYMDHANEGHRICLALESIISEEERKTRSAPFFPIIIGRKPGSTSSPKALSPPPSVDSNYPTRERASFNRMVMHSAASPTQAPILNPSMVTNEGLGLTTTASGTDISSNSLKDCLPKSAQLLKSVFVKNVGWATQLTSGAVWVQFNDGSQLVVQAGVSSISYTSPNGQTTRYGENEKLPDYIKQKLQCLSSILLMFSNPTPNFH

L5178Y [12] = experiment: Cytotoxicity against mouse L5178Y cells by MTT assay; format: functional, cell-based
Outline: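 Mouse L5178Y lymphoma cells; MTT microculture tetrazolium read-out, relative to untreated controls. Vehicle controls with 0.1% EGMME/DMSO. Triplicate wells, experiment repeated three times.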

[13] = biological target: Cyclin-dependent kinase 4/cyclin D1 (Homo sapiens, UniProt P11802+P24385); experiment: Inhibition of recombinant CDK4/CycD1; outline: as §1
Chain of Cyclin-dependent kinase 4/cyclin D1 (P11802 whole entry): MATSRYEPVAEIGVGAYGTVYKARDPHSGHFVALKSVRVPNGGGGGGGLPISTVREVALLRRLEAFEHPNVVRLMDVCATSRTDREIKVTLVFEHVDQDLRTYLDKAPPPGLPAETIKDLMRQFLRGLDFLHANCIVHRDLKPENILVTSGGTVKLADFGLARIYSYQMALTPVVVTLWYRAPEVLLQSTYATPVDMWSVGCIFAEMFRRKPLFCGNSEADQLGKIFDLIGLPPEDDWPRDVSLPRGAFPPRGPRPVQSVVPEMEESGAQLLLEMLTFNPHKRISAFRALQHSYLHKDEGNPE
Chain of Cyclin-dependent kinase 4/cyclin D1 (P24385 whole entry): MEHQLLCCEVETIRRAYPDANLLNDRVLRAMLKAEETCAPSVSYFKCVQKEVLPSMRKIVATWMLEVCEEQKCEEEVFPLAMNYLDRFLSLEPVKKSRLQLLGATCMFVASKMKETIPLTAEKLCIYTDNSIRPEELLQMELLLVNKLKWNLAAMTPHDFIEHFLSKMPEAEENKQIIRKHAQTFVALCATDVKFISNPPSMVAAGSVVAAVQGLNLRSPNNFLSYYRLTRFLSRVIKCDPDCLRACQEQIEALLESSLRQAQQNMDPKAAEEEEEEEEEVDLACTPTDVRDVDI

Chain of Serine/threonine-protein kinase B-raf (P15056 2-766 V600E limits assumed): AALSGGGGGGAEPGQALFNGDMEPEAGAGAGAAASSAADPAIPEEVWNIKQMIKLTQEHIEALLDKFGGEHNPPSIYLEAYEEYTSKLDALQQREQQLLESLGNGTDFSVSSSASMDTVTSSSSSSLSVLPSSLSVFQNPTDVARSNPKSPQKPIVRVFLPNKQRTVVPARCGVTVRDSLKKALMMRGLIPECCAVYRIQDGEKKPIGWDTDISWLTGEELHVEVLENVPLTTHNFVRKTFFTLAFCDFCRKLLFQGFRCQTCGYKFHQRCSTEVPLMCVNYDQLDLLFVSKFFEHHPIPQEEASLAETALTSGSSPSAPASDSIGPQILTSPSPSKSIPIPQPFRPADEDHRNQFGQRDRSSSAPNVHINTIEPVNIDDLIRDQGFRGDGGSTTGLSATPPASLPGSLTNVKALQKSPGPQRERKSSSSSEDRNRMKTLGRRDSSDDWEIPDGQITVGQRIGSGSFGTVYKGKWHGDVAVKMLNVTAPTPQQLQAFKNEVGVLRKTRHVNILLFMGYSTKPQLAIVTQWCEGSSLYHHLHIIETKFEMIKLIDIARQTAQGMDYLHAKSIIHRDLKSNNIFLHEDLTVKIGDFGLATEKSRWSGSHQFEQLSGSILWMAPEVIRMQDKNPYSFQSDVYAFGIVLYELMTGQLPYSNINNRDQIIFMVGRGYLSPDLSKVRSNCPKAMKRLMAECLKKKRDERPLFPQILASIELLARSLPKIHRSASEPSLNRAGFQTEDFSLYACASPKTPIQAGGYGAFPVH
Chain of Serine/threonine-protein kinase PLK1 (P53350 whole entry): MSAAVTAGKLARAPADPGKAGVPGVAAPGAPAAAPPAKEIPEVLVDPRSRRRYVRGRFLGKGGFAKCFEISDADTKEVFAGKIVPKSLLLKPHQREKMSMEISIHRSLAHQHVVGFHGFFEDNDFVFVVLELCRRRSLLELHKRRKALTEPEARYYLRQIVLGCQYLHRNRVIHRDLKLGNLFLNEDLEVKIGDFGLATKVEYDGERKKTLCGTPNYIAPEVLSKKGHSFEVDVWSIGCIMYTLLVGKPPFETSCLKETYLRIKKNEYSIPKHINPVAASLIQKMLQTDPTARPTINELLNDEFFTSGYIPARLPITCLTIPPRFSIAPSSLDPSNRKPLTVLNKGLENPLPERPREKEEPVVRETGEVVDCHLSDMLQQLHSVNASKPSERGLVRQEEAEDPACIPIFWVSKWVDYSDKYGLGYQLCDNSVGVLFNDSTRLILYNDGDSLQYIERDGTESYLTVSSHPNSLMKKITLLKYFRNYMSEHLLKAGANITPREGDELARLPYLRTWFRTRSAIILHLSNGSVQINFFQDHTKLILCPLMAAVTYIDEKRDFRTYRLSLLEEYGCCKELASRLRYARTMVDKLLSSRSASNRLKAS
Chain of Aurora kinase B (Q96GD4 whole entry): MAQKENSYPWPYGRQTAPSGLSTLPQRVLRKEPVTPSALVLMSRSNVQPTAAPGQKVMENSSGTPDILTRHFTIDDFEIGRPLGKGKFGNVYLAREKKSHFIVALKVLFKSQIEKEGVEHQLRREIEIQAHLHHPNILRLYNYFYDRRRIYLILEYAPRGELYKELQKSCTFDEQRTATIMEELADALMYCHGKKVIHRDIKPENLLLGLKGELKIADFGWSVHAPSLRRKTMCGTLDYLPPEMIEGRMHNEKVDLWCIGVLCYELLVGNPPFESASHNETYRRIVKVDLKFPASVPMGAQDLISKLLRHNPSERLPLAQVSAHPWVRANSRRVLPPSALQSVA
Chain of Casein kinase II subunit alpha (P68400 whole entry): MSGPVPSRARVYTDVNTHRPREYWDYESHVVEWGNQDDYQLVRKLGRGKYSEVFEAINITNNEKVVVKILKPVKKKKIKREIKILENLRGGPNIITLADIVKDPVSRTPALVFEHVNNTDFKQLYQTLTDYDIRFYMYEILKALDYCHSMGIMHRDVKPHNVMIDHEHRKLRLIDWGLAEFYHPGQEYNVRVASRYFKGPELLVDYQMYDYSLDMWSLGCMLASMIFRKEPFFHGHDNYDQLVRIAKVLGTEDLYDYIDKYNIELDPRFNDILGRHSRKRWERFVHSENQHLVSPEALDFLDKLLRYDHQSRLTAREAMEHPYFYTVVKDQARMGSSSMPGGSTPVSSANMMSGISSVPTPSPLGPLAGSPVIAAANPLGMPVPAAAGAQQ
Chain of RAC-alpha serine/threonine-protein kinase (P31749 whole entry): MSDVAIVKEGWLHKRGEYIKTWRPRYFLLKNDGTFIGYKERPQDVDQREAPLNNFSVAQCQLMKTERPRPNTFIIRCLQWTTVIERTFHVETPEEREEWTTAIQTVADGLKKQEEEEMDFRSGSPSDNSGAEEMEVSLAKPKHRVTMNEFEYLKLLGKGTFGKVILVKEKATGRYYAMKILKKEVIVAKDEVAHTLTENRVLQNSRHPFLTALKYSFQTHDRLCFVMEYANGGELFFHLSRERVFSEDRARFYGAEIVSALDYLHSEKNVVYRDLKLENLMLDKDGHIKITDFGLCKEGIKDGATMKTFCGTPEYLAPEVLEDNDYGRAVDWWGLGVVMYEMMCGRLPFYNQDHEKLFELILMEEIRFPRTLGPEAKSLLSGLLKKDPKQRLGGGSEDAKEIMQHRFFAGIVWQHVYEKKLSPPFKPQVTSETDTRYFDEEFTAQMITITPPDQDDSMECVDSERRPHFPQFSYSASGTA
Chain of Vascular endothelial growth factor receptor 3 (P35916 whole entry): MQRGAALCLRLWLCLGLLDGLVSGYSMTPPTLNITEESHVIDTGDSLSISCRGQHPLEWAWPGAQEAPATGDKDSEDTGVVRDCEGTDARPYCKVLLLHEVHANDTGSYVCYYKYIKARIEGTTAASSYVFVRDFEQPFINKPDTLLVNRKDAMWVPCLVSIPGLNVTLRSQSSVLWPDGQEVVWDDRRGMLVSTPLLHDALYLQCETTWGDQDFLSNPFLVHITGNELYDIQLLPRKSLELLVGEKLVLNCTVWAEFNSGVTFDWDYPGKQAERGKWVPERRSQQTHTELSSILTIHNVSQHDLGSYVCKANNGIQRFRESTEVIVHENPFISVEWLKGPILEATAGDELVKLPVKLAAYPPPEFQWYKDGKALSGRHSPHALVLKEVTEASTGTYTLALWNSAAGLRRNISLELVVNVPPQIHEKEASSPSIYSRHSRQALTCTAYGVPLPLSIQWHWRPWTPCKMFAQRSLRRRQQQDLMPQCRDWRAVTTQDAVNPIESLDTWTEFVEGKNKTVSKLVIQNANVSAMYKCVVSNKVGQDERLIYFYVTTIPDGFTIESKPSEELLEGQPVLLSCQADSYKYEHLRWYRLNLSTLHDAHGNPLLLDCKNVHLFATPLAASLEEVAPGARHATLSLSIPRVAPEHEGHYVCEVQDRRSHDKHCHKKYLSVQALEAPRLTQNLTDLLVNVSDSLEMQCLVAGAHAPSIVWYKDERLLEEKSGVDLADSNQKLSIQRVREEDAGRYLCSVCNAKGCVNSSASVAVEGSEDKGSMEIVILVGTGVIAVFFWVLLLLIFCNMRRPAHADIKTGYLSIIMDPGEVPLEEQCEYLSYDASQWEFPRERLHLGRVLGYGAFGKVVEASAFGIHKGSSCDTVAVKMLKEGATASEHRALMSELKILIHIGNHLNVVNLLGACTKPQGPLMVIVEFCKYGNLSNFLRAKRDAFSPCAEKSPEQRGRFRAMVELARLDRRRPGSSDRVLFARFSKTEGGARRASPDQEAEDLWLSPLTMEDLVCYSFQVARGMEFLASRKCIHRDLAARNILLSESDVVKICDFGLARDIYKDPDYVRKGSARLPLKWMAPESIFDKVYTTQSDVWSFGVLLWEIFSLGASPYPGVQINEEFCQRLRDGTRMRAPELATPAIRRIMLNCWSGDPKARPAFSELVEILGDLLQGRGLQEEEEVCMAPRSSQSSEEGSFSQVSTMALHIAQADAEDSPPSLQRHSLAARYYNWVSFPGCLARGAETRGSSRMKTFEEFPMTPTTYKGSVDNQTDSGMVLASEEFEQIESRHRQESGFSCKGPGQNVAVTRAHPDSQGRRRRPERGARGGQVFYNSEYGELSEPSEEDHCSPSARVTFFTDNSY

Row | Compound | IC50 ([1]; read-out: IC50 (converted)) [µM] | IC50 ([3]; read-out: IC50 (converted)) [µM] | IC50 [4] | IC50 ([6]; read-out: IC50 (converted)) [µM] | IC50 [7] [×10⁻⁵ g/ml] | IC50 (Angiopoietin-1 receptor; read-out: IC50 (converted)) [µM] | Activity (L5178Y [8]) [%] | IC50 (Aurora kinase A; read-out: IC50 (converted)) [µM] | IC50 (Aurora kinase B; read-out: IC50 (converted)) [µM] | IC50 ([10]; read-out: IC50 (converted)) [µM] | IC50 [11] | IC50 ([2]; read-out: IC50 (converted)) [µM] | EC50 (L5178Y [12]) [µg/mL] | IC50 ([11]; read-out: IC50 (converted)) [µM] | IC50 [1] [×10⁻⁵ g/ml] | IC50 ([4]; read-out: IC50 (converted)) [µM] | IC50 [6] [×10⁻⁵ g/ml] | IC50 [9] [×10⁻⁵ g/ml] | IC50 (Aurora kinase A) | IC50 (Aurora kinase B) | other results
1 | COc1cc(O)c2c(=O)oc3c(O)c(O)cc(C)c3c2c1 | 9.37 | 4.86 | 3.9 ×10⁻⁷ g/ml | 19.8 | > 1 | 4.86 | 47.1 | 5.2 | 3.82 | 5.2 | 8.3 ×10⁻⁷ g/ml |  |  |  |  |  |  |  |  |  | IC50 [2]: 9.1 ×10⁻⁷ g/ml; IC50 ([5]; read-out: IC50 (converted)): 6.24 µM; IC50 ([9]; read-out: IC50 (converted)): 18.4 µM
2 | COc1cc(O)c2c(=O)oc3cc(O)cc(C)c3c2c1 | 16.5 | 4.41 | 9.6 ×10⁻⁷ g/ml | 30.1 | > 1 | 12.9 | 1.8 | 18.4 | 4.77 | 17.6 |  | 6.24 | 7.8 (≈ 28.6 µM) | 9.18 |  |  |  |  |  |  | IC50 ([9]; read-out: IC50 (converted)): 29 µM
3 | COc1cc(O)c(C(=O)O)c(C2=C(C)C[C@@H](O)C2=O)c1 [ALTERNARIENONIC ACID] |  | 16.5 |  |  | > 1 |  | 101.2 | 15.8 | 10.8 | 32.3 |  | 12.9 |  | 8.98 | > 1 | 13.3 | > 1 | > 1 |  |  | IC50 [5]: > 1 ×10⁻⁵ g/ml; IC50 (Angiopoietin-1 receptor): > 1 ×10⁻⁵ g/ml; IC50 [13]: > 1 ×10⁻⁵ g/ml
4 | Cc1cc(O)cc2oc(=O)c3c(O)cc(OS(=O)(=O)O)cc3c12 | 24.8 | 16.6 |  | 13 |  | 20.1 | 0.9 |  |  |  | 3.8 ×10⁻⁷ g/ml | 14.5 | 4.5 (≈ 13.3 µM) |  |  | 5.03 |  | > 1 | 3.9 ×10⁻⁷ g/ml | 2.2 ×10⁻⁷ g/ml | IC50 ([7]; read-out: IC50 (converted)): 5.91 µM; IC50 [10]: 7.4 ×10⁻⁷ g/ml
5 | Cc1cc(O)cc2oc(=O)c3c(O)cc(O)cc3c12 [ALTERNARIOL] | 36.4 | 17 |  | 26.7 |  | 27.1 | 3.7 |  |  | 6.2 | 9.6 ×10⁻⁷ g/ml | 13.2 | 1.7 (≈ 6.58 µM) |  |  | 5.03 |  | > 1 | 7.3 ×10⁻⁷ g/ml | 4.2 ×10⁻⁷ g/ml | IC50 [5]: 8.9 ×10⁻⁷ g/ml; IC50 ([7]; read-out: IC50 (converted)): 7.75 µM
6 | Cc1cc(O)c(O)cc1-c1cc(O)cc(O)c1C(=O)O |  | 17 |  |  | > 1 | 13.8 | 0.8 | 9.77 | 5.43 | 26.8 |  | 8.69 | 6.2 (≈ 22.4 µM) | 6.15 | > 1 | 24.6 | > 1 | > 1 |  |  | IC50 ([5]; read-out: IC50 (converted)): 21 µM
7 | COc1cc(O)c2c(c1)C1(OC2=O)C(C)=CC(=O)C1O (stereo not drawn) [TALAROFLAVONE] |  |  | > 1 ×10⁻⁵ g/ml |  | > 1 |  | 92.9 |  |  |  | > 1 ×10⁻⁵ g/ml |  |  |  | > 1 |  | > 1 | > 1 | > 1 ×10⁻⁵ g/ml | > 1 ×10⁻⁵ g/ml | IC50 [2]: > 1 ×10⁻⁵ g/ml; IC50 [3]: > 1 ×10⁻⁵ g/ml; IC50 (Angiopoietin-1 receptor): > 1 ×10⁻⁵ g/ml; IC50 [10]: > 1 ×10⁻⁵ g/ml; IC50 [13]: > 1 ×10⁻⁵ g/ml
8 | O=C1C[C@H](O)[C@@H]2c3c(ccc(O)c31)-c1ccc(O)c3c1[C@@]2(O)CCC3=O [ALTERTOXIN I] |  | 5.96 |  |  | > 1 | 25 | 77.3 | 4.82 |  | 19 |  | 4.82 |  | 4.82 | > 1 | 7.95 | > 1 | > 1 |  | 9.8 ×10⁻⁷ g/ml | 
9 | COc1cc(O)c(C(=O)O)c(-c2cc(O)c(O)cc2C)c1 [ALTENUSIN] |  | 28.6 | > 1 ×10⁻⁵ g/ml | 24.5 | > 1 | 33.8 | 1.2 | 6.2 | 3.79 | 11.4 |  | 16.9 | 6.8 (≈ 23.4 µM) | 11 | > 1 |  |  | > 1 |  |  | 
10 | COc1cc(O)c2c(c1)-c1cc(O)c(O)cc1COC2=O [ALTERLACTONE] |  |  | > 1 ×10⁻⁵ g/ml |  | > 1 |  | 11.8 |  |  |  | > 1 ×10⁻⁵ g/ml |  |  |  | > 1 |  | > 1 | > 1 | > 1 ×10⁻⁵ g/ml | > 1 ×10⁻⁵ g/ml | IC50 [2]: > 1 ×10⁻⁵ g/ml; IC50 [3]: > 1 ×10⁻⁵ g/ml; IC50 [5]: > 1 ×10⁻⁵ g/ml; IC50 (Angiopoietin-1 receptor): > 1 ×10⁻⁵ g/ml; IC50 [10]: > 1 ×10⁻⁵ g/ml; IC50 [13]: > 1 ×10⁻⁵ g/ml

Source: ChEMBL document CHEMBL1157406, “Cytotoxic metabolites from the fungal endophyte Alternaria sp. and their subsequent detection in its host plant Polygonum senegalense” (J Nat Prod, 2008)
